This experiment has as its target Delta-type opioid receptor (Homo sapiens, UniProt P41143). Briefly: Displacement of [3H]DADLE from human recombinant delta opioid receptor expressed in CHO cell membranes after 2 hrs by liquid scintillation counting analysis. In a few lines: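 Human DOR stably expressed in CHO cells; washed membranes (~30 µg protein/tube) incubated with ~2 nM [3H]DADLE and 10 drug concentrations in 50 mM Tris-HCl pH 7.4 with protease inhibitors, 2 h at 25 °C. Levallorphan defined nonspecific binding.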
Chain of Delta-type opioid receptor (P41143 whole entry): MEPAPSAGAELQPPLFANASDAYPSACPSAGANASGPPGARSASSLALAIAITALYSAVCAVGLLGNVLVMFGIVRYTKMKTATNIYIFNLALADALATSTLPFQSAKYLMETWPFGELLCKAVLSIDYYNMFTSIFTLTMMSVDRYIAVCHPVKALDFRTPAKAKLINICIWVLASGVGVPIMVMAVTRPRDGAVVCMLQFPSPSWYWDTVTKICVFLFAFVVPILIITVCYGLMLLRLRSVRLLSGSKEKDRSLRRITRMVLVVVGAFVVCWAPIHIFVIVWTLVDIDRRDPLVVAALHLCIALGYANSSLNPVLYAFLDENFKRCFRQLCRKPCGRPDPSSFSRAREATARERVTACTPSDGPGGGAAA
As usually defined, the Ki is the equilibrium dissociation constant of an inhibitor or competing ligand from its target. For the compound `Oc1ccc2c(c1)[C@]1(CCc3ccccc3)CCN(CCc3ccccc3)C[C@@H]1O2`, the Ki came to 39 nM.
Under `CN1CC[C@@]2(CCc3ccc(F)cc3)c3cc(O)ccc3O[C@H]2C1` stands 128 nM.
In the case of `CN1CC[C@@]2(C)c3cc(O)ccc3O[C@H]2C1`, the Ki was above 10000 nM.
Turning to `CN1CC[C@@]2(CCCCCc3ccccc3)c3cc(O)ccc3O[C@H]2C1`, the Ki was determined as 75 nM.
Under `Oc1ccc2c(c1)[C@]1(CCc3ccccc3)CCN(CCc3cccc(C(F)(F)F)c3)C[C@@H]1O2` stands 63 nM; under `Oc1ccc2c(c1)[C@]1(CCc3ccccc3)CCN(CCc3ccccc3C(F)(F)F)C[C@@H]1O2`, 136 nM; under `Oc1ccc2c(c1)[C@]1(CCc3ccccc3)CCN(CC3CC3)C[C@@H]1O2`, 24 nM.
Under `Oc1ccc2c(c1)[C@]1(CCc3ccccc3)CCN(CCCc3ccccc3)C[C@@H]1O2` stands 111 nM; under `CCCC[C@@]12CCN(C)C[C@@H]1Oc1ccc(O)cc12`, 207 nM.
For `Oc1ccc2c(c1)[C@]1(CCc3ccccc3)CCN(CCc3ccc(C(F)(F)F)cc3)C[C@@H]1O2`, the Ki amounted to 26 nM.
Under `Oc1ccc2c(c1)[C@]1(CCc3ccccc3)CCN(CCc3ccc(F)cc3)C[C@@H]1O2` stands 34 nM; under `Oc1ccc2c(c1)[C@]1(CCc3ccccc3)CCN(CCc3ccccc3F)C[C@@H]1O2`, 26 nM.
Under `CN1CC[C@@]2(CCc3ccccc3F)c3cc(O)ccc3O[C@H]2C1` stands 52 nM.

Source of the values: BindingDB's records for doi:10.1016/j.bmc.2013.02.060 (National Institute On Drug Abuse and The National Institute …, 2013).
